Results reported in PMC11225362 (iScience, 2024).
“And” between values parts separate entries of the source, which are not always exact repeats. Equal entries are not always repeated. “Also recorded” adds a separate entry of the source.

Experiments:
[1] = molecular target: human constitutive 20S proteasome (Homo sapiens, UniProt P25787+P60900); test: Fluorogenic small peptide assay with purified 20S proteasome; format: biochemical; details: for EC200 (concentration at which degradation rate is enhanced 2-fold, 200%): equimolar mixture of Suc-LLVY-AMC, Z-LLE-AMC, Boc-LRR-AMC, mean ± SD, n = 3
Method in brief: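 Human constitutive 20S proteasome (0.5 nM) in 38 mM Tris, 100 mM NaCl, pH 7.8 was preincubated 20 min at 37°C with test compound (3.75–30 μM, or 9 points 0.16–30 μM) in DMSO (2% final). Suc-LLVY-, Z-LLE- and Boc-LRR-AMC were added at 6.67 μM final each. AMC release (380/460 nm) was read at 37°C for 1 h. Hydrolysis rate was expressed relative to vehicle, and EC200 was taken as the 2-fold-rate concentration.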

[2] = molecular target: T1, purified 20S proteasome (Homo sapiens, UniProt P25787+P60900); test: Purified p25α digestion with 20S proteasome; format: biochemical; details: 10 μM compound; 7.5 nM 20S, 500 nM p25α, 3 h
Method in brief: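 20S proteasome (7.5 nM final) in 120 mM NaCl, 50 mM Tris, 0.1% β-mercaptoethanol, pH 7.2 was exposed to 10 μM test compound or DMSO for 30 min at 37°C. Purified p25α was pretreated with 100 μM DTE for 30 min at room temperature, then added at 500 nM final for 3 h. GAPDH (0.5 μM) was the loading control. Samples were boiled in SDS buffer and immunoblotted.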

[3] = system: p25α in HEK-293T cells; test: p25α levels in transfected HEK-293T cells; format: cell-based; details: 10 μM, 16 h
Method in brief: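 HEK-293T cells were transiently transfected with TPPP/p25α and A53T α-synuclein plasmids, and protein was expressed for 48 h. Cells were then treated 16 h with 10 μM test compound, DMSO, or 30 nM bortezomib as control. p25α was quantified by immunoblot in triplicate.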

[4] = system: ubiquitin in HEK-293T cells; test: Ubiquitin levels in unmodified HEK-293T cells; format: cell-based; details: for levels of ubiquitin: 10 μM
Method in brief: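 Untransfected HEK-293T cells were treated with 10 μM test compound, DMSO vehicle, or 100 nM bortezomib. Ubiquitin levels were visualized and quantified by immunoblotting relative to vehicle.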

[5] = system: A53T α-synuclein in HEK-293T cells; test: A53T α-synuclein levels in transfected HEK-293T cells; format: cell-based; details: for A53T α-synuclein remaining: vs DMSO; for α-synuclein remaining: 0.75 μM, A53T α-synuclein
[6] = molecular target: T1, purified 20S proteasome; test: Purified α-synuclein digestion with 20S proteasome; format: biochemical; details: 10 nM 20S, 300 nM α-synuclein, 3.5 h, 37°C
Method in brief: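 Purified human 20S proteasome (10 nM final) in 50 mM HEPES, 5 mM DTT, pH 7.2 was preincubated 45 min at 37°C with test compound in DMSO or DMSO alone. Purified α-synuclein (300 nM final) was added, and digestion ran 3.5 h at 37°C. GAPDH (0.5 μM) served as loading control. Samples were boiled 15 min in SDS buffer and immunoblotted with anti-α-synuclein (1:1333).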

[7] = system: p25α in PC12 cells; test: p25α levels in PC12 cells; format: cell-based, rat; details: 10 μM
[8] = system: A53T α-synuclein in HEK-293T cells; test: A53T α-synuclein levels in HEK-293T cells pre-treated with Bafilomycin A1; format: cell-based; details: 10 μM after 1 h pre-treatment with 500 nM Bafilomycin A1, HEK-293T
Method in brief: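 HEK-293T cells transiently expressing A53T α-synuclein (48 h expression) were pretreated with 500 nM bafilomycin A1 and exposed to 10 μM test compound. α-Synuclein levels were then determined by SDS-PAGE immunoblotting with anti-α-synuclein (1:1333).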

[9] = system: PC12 cells; format: cell-based, rat; details: 3 μM, 72 h; co-transfected PC12; untreated model 25%
[10] = system: proteasome activity in PC12 cells; format: cell-based, rat; details: 3 μM, 72 h; co-transfected PC12; untreated model 8%
Method in brief: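 PC12 cells (RPMI 1640 with 5% FBS and 10% horse serum) were strained and plated at 2,500 cells/well in 384-well plates. Cells were co-transfected with 0.5 μg A53T α-synuclein and 0.1 μg p25α plasmids for 24 h. They were then treated with 3 μM test compound or DMSO (0.03% final) for 72 h. Proteasome Glo reagent was added and luminescence recorded.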

With `O=C(Cn1c2ccccc2c2ccccc21)N(c1ccc(F)cc1)c1ccc(F)cc1` [Compound 2, 2-(9H-carbazol-9-yl)-N,N-bis(4-fluorophenyl)acetamide] the “EC200 (concentration at which degradation rate is enhanced 2-fold, 200%)” value [1] was 3.8 µM.

For `O=C(CCn1c2ccccc2c2ccncc21)N(c1ccc(F)cc1)c1ccc(F)cc1` [Compound 5, N,N-bis(4-fluorophenyl)-3-(9H-pyrido[3,4-b]indol-9-yl)propanamide], the “EC200 (concentration at which degradation rate is enhanced 2-fold, 200%)” value [1] was 3.8 µM.

In the case of `CN(C)CCC(=O)N(c1ccc(F)cc1)c1ccc(F)cc1` [Compound 19, 3-(dimethylamino)-N,N-bis(4-fluorophenyl)propanamide], the “p25α remaining compared to DMSO treated samples” value [2] is reported as “didn’t show significant impact on the rate of p25α degradation”, the “reduction of p25α” value [3] is reported as “didn’t impact the levels of p25α” and the levels of ubiquitin [4] is reported as “didn’t impact the levels of ubiquitin significantly”.

With `O=C(Cn1c2ccccc2c2ccncc21)N(c1ccc(F)cc1)c1ccc(F)cc1` [Compound 6, N,N-bis(4-fluorophenyl)-2-(9H-pyrido[3,4-b]indol-9-yl)acetamide] the “EC200 (concentration at which degradation rate is enhanced 2-fold, 200%)” value [1] was 2.0 µM.

`O=C(Cn1ccc2ccc(Cl)cc21)N(c1ccc(F)cc1)c1ccc(F)cc1` [Compound 10, 2-(6-chloro-1H-indol-1-yl)-N,N-bis(4-fluorophenyl)acetamide] was tested, and the “EC200 (concentration at which degradation rate is enhanced 2-fold, 200%)” value [1] was 1.6 µM.

For `O=C(Cn1c(=O)oc2ccccc21)N(c1ccc(F)cc1)c1ccc(F)cc1` [Compound 14, N,N-bis(4-fluorophenyl)-2-(2-oxobenzo[d]oxazol-3(2H)-yl)acetamide], the “20S proteasome activation (in words)” value ([1]; fluorogenic peptide assay) was “abrogated all 20S proteasome activity” and the “A53T α-synuclein remaining” value ([5]; 15 μM, 16 h) was “no significant effect on degradation; also recorded: no impact on the levels of A53T α-synuclein”.

`O=C(CCn1c2ccccc2c2ccc(Cl)cc21)N(c1ccc(F)cc1)c1ccc(F)cc1` [Compound 3, 3-(2-chloro-9H-carbazol-9-yl)-N,N-bis(4-fluorophenyl)propanamide] was tested, and the “EC200 (concentration at which degradation rate is enhanced 2-fold, 200%)” value [1] was 0.9 µM and the α-synuclein remaining ([6]; 15 μM compound) was 33%.

With `CC(C)C[C@H](NC(=O)[C@H](Cc1ccccc1)NC(=O)c1cnccn1)B(O)O` [BTZ, Bortezomib, reference compound] the “increase of A53T α-synuclein levels” value ([5]; 30 nM, 16 h) was 148% and 135% and the “ubiquitin as compared to the vehicle” value ([4]; 100 nM) was 298%.

For `O=C(CN1CCOc2ccccc21)N(c1ccc(F)cc1)c1ccc(F)cc1` [Compound 12, 2-(2,3-dihydro-4H-benzo[b][1,4]oxazin-4-yl)-N,N-bis(4-fluorophenyl)acetamide], the “EC200 (concentration at which degradation rate is enhanced 2-fold, 200%)” value [1] was 8.0 µM.

With `O=C(CCn1ccc2ccccc21)N(c1ccc(F)cc1)c1ccc(F)cc1` [Compound 7, N,N-bis(4-fluorophenyl)-3-(1H-indol-1-yl)propanamide] the “EC200 (concentration at which degradation rate is enhanced 2-fold, 200%)” value [1] was 7.5 µM.

“N,N-bis(4-fluorophenyl)-2-(2-methyl-9H-carbazol-9-yl)acetamide [Compound 4]” was tested, and the “EC200 (concentration at which degradation rate is enhanced 2-fold, 200%)” value [1] was 1.2 µM, the α-synuclein remaining ([6]; 5 μM compound) was 58% and the α-synuclein remaining ([6]; 15 μM compound) was 33%. The “p25α remaining compared to DMSO treated samples” value [2] was 28%, the α-synuclein remaining [5] was 72% and the “A53T α-synuclein remaining” value ([5]; 5 μM, 16 h) was 30%. For the same compound, the “A53T α-synuclein remaining” value ([5]; 10 μM, 16 h) was 14%, the “A53T α-synuclein remaining” value ([5]; 15 μM, 16 h) was 11% and the “reduction of p25α” value [3] was “non-significant”. For the same compound, the p25α remaining [7] was 67%, the “A53T α-synuclein remaining” value [8] was 28% and the levels of ubiquitin [4] was “didn’t impact the levels of ubiquitin significantly”. The cell viability [9] was 75% and the proteasome activity remaining [10] was 34%.

For `O=C(CCn1c2ccccc2c2ccccc21)N(c1ccc(F)cc1)c1ccc(F)cc1` [Compound 1, 3-(9H-carbazol-9-yl)-N,N-bis(4-fluorophenyl)propanamide], the “EC200 (concentration at which degradation rate is enhanced 2-fold, 200%)” value [1] was 1.6 µM, the α-synuclein remaining ([6]; 5 μM compound) was 45% and the α-synuclein remaining ([6]; 15 μM compound) was 28%. The “p25α remaining compared to DMSO treated samples” value [2] was 29%, the α-synuclein remaining [5] was 55% and the “decrease of A53T α-synuclein” value ([5]; 1 μM, 16 h) was 67%. For the same compound, the “A53T α-synuclein remaining” value ([5]; 1 μM, 16 h) was 64%, the “A53T α-synuclein remaining” value ([5]; 15 μM, 16 h) was 21% and the “reduction of p25α” value [3] was 45%. The p25α remaining [7] was 40%, the “A53T α-synuclein remaining” value [8] was 16% and the levels of ubiquitin [4] was “didn’t impact the levels of ubiquitin significantly”. For the same compound, the proteasome activity remaining [10] was 29%.

In the case of `O=C(CCn1c(=O)oc2ccccc21)N(c1ccc(F)cc1)c1ccc(F)cc1` [Compound 13, N,N-bis(4-fluorophenyl)-3-(2-oxobenzo[d]oxazol-3(2H)-yl)propanamide], the “EC200 (concentration at which degradation rate is enhanced 2-fold, 200%)” value [1] is reported as 1.3 µM.

For “3-(2,3-dihydro-4H-benzo[b][1,4]oxazin-4-yl)-N,N-bis(4-fluorophenyl)propenamide [Compound 11]”, the “EC200 (concentration at which degradation rate is enhanced 2-fold, 200%)” value [1] was 9.0 µM.

With `CCOC(=O)[C@]1(c2ccccc2)N=C(c2ccc(OC)cc2)N(Cc2ccccc2)[C@@H]1c1ccc(NCc2ccccc2)cc1` [TCH-165, reference compound] the α-synuclein remaining ([6]; 5 μM compound) was 60%, the α-synuclein remaining ([6]; 15 μM compound) was 40% and the “A53T α-synuclein remaining” value ([5]; 10 μM, 16 h) was 52% and 40%.

With `O=C(Cn1ccc2ccccc21)N(c1ccc(F)cc1)c1ccc(F)cc1` [Compound 8, N,N-bis(4-fluorophenyl)-2-(1H-indol-1-yl)acetamide] the “EC200 (concentration at which degradation rate is enhanced 2-fold, 200%)” value [1] was 7.5 µM.
